A selection: hits, their analogues and other compounds. The true share with any hit is near 8.9%.
b-catenin transl – alters nuclear translocation of beta-catenin in HeLa cells. immunofluorescence imaging. nuclear translocation activity, % at 5 µM. hit rate 0.3% among 190,000;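 active means nuclear translocation activity above 50% at 5 µM, with a well cell count of 50 or more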;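 further: per-cell ratio of nuclear to cytoplasmic median beta-catenin stain intensity; plate controls were DMSO negative control for no effect and GSK-3 inhibitor IX positive control for full effect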
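Technique: fluorescence imaging of beta-catenin antibody stain plus DAPI / Material: human HeLa cell line / Incubation: compound treatment 24 h, 37°C, 5% CO2 / Read-out basis: % activation of per-cell nuclear versus cytoplasmic median beta-catenin signal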
Dynein transport – blocks dynein driven cargo transport along microtubules; 3617.4 mouse cells, GR-EGFP nuclear translocation imaging; test concentration mostly 20 µM; stimulated with dexamethasone, 1 µM; hits give low values; z-score, hits read low; hit rate 0.47% among 220,000; AID 1381;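 active means plate z-score of nuclear minus cytoplasmic receptor signal below a set negative limit, without overly bright fluorescence or cell loss, cut at about -3.5 in these data, passing the limit was not always enough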;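 further: z-score of nuclear minus cytoplasmic ring GR-EGFP intensity difference per well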
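medium = tetracycline-free induction medium containing charcoal-stripped FBS | also added = 1.0 µM final dexamethasone stimulus | schedule = 48 h induction, 1 h compound, 30 min dex at 37 °C | technique = fixed, Hoechst-stained cells imaged at 10x for EGFP | measure = GR-EGFP nuclear translocation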
L major viab – reduces viability of Leishmania major promastigotes; resazurin fluorescence viability; inhibition, % at 10 µM; hit rate 9% among 200,000; in the data active means inhibition above about 50%;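 further: promastigotes grown with compound for 44 hours at 28 °C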
MT stabilize HCS – stabilizes microtubules in HeLa cells | HeLa tubulin immunostaining HCS, 24 h; share of cells brighter than vehicle mean+2SD | % tubulin-high responders, % at 10 µM | hit rate 0.83% among 200,000 | AID 2205;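 active means plate Z-score above 3 for both tubulin-high and condensed-nucleus cell shares, with cell loss under 80%, at 10 µM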;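 further: anti alpha tubulin signal scored within the nucleus-defined area of each cell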
HSV augment – HSV replication enhancement; AID 1956; hit rate 0.005% among 220,000; HSV replication augmentation in cells, fold increase; maximum fold increase; in the data active means maximum fold increase above about 1.5; tested in PC3 cells
* marks the source's active call; other numbers are inactive results; i = inactive; ? = inconclusive; / = not tested or not shown.

SMILES	b-catenin transl	Dynein transport	L major viab	MT stabilize HCS	HSV augment
COc1ccc(Cl)cc1NC(=O)CNc1ccccc1CN(C)C1CCCCC1	1	0.62	96*	2	i
COc1cc(OC)c(OC)cc1/C=C/C(=O)c1ccc(NS(=O)(=O)c2ccc(C)cc2)cc1	-1	-0.4	62*	3	i
CCOc1ccccc1CNC(=O)c1cc2oc3ccccc3c2n1CC	/	-0.66	97*	2	i
COc1ccc2cc3cc(C(=O)NCc4ccco4)oc3nc2c1	/	1.7	60*	1	i
COc1cc(C=C(c2nc3ccccc3s2)c2nc3ccccc3s2)ccc1O	4	0.93	97*	2	?
CN(C)S(=O)(=O)c1cccc(N=C2SCCN2Cc2ccccc2)c1	0	-0.57	/	/	i
Cc1cc(C)n2nc(-c3ccco3)nc2n1	-2	-0.56	-3	1	i
COc1ccc(C(=O)C(C)N(C(=O)c2ccc(Cl)cc2Cl)N2C(=O)C3C4C=CC(C4)C3C2=O)cc1 (centres undefined)	-2	-0.14	90*	2	i
Cc1cccc(C)c1OCC(=O)Nc1oc(-c2ccccc2)c(-c2ccccc2)c1C#N	/	0.36	-4	3	i
CC1CC(Nc2ccccc2)c2ccccc2N1C(=O)c1ccco1 (centres undefined)	2	-0.4	/	/	i
Cc1cc(N/N=C/c2ccc(O)cc2O)nc(-c2ccccc2O)n1	1	-0.46	12	7	i
O=C(c1ccc(Cl)c(Cl)c1)N1CCC(O)(CN2CCOCC2)CC1	-1	-0.92	79*	4	i
O=C(CC(C(=O)N1CCc2ccccc21)n1ccnc1)N1CCc2ccccc2C1 (centres undefined)	2	-0.87	100*	6	/
C=CCn1c(O)c(N=NC(=S)Nc2ccccc2F)c2cc(S(=O)(=O)N3CCOCC3)ccc21	1	-0.6	-1	3	i
COc1ccc(CN2CCCC(C(=O)c3ccc(Cl)cc3)C2)cc1Cn1cccn1 (centres undefined)	2	-0.68	96*	2	i
COCC(=O)N1CCC(Oc2ccc(C(=O)NCCc3ccncc3)cc2)CC1	0	-0.62	-12	2	i
CCS(=O)(=O)Nc1ccc(Cc2ccncc2)cc1	/	-0.27	1	4	i
COc1cccc(Nc2ccc(C(=O)O)cc2[N+](=O)[O-])c1	-2	-0.67	-2	2	i
Cc1ccc(C)c(S(=O)(=O)Nc2ccc3sc(C)nc3c2)c1	5	-0.46	95*	5	i
Cc1cc2cc(CN(CC3CCCO3)C(=S)Nc3ccccc3)c(=O)[nH]c2cc1C (centres undefined)	23	0.33	68*	14*	i
COc1cc(OC)cc(C(=O)Oc2c(CN3CCOCC3)cc(Cl)c3cccnc23)c1	-2	-0.34	/	/	i
CCOC(=O)c1ccc(NC(=O)CCOc2ccccc2)cc1	/	0.45	84*	1	i
CCC(C)(C)n1nnnc1C(c1ccc2ncccc2c1)N1CCN(Cc2ccc3c(c2)OCO3)CC1 (centres undefined)	-6	0.18	99*	3	i
O=S(=O)(NNc1ccc(Cl)nn1)c1ccc(F)cc1	-1	-0.27	91*	5	i
CCOC(=O)c1ccc(Oc2cc(C)nc(SC)n2)cc1	0	-0.81	-8	44*	i
SMILES	b-catenin transl	Dynein transport	L major viab	MT stabilize HCS	HSV augment
Cc1ccc(CNCc2cccnc2)cc1	-3	-0.36	93*	4	i
COc1cc(/C=N/Nc2nc(Nc3ccccc3)nc(-n3nc(C)cc3C)n2)cc(OC)c1OC	-2	-0.45	100*	5	i
CC(=O)Nc1ccc(N/C(N)=N/c2nc(C)cc(C)n2)cc1	-1	-0.7	9	3	i
CN(Cc1ccccc1)C(=O)c1nc2ccccn2c1CNCCOc1cccnc1	1	-0.7	-4	4	i
Cc1ccc(N2C(=O)C(Cl)=C(N3CCOCC3)C2=O)cc1Cl	-3	-1.2	31	2	i
CC1CCCN(C2=C(NS(=O)(=O)c3ccc(Cl)cc3)C(=O)c3ccccc3C2=O)C1 (centres undefined)	2	-0.12	56*	4	i
COc1ccc(NC(=S)NC(C)c2ccncc2)cc1OC (centres undefined)	0	-0.23	7	3	i
Cc1nc(-c2ccccc2)cn(O)c1=O	-2	1.4	-7	3	i
Cc1cc(C)c2[nH]c(=O)c(C(c3nnnn3Cc3ccc4c(c3)OCO4)N3CCC(C)CC3)cc2c1 (centres undefined)	1	-0.25	76*	2	i
CC1Cc2ccccc2N1S(=O)(=O)c1cnc[nH]1 (centres undefined)	-2	-0.046	-7	8	i
COc1cc(CNC2CCCC2)cc(OC)c1OC	-5	0.5	3	4	i
COc1ccc(NC(=O)c2cccs2)cc1OC	0	0.072	-1	2	i
Cc1c(C(=O)NCCCN2CCOCC2)oc2c1C1(CCC2)SCCS1	0	-0.61	88*	2	i
O=C(CSc1nc(-c2ccccc2)c(-c2ccccc2)[nH]1)Nc1nccs1	1	0.9	98*	15	i
CC(C)N(Cc1cnn(C)c1)Cc1nc(-c2ccc(Cl)cc2)no1	0	-0.3	-6	3	i
Cc1ccc(NC(=O)CCNS(=O)(=O)c2cc(Br)cnc2N)cc1Cl	-4	-0.68	35	3	i
O=C(NC(=S)Nc1ccc2[nH]c(=O)[nH]c2c1)c1cncc(Br)c1	0	0.89	11	2	i
O=C(/C=C/c1ccccc1)NC(=S)NNS(=O)(=O)c1ccccc1	0	0.14	4	2	i
COc1cc(CC(=O)OCC(=O)c2ccc3c(c2)OCCO3)cc(OC)c1OC	158*	0.46	-2	17*	i
CCn1cc(CN2CCCC(C(=O)c3ccc(-c4ccccc4)cc3)C2)cn1 (centres undefined)	1	0.43	86*	2	i
NCCOc1ccccc1-c1ccccc1	-3	0.77	28	2	i
CN1CCN(C(=S)c2cn(Cc3ccc(Br)cc3)c3ccccc23)CC1	-1	1.4	53*	7	i
CC1CN(C2CCN(S(=O)(=O)c3ccc(F)cc3)CC2)CC(C)O1 (centres undefined)	1	-0.74	91*	2	i
COc1ccc(C)cc1NC(=O)C(Sc1nnc2ccccn12)c1ccccc1 (centres undefined)	/	0.3	0	2	i
Cc1ccc2nc(NC3=NCN(Cc4ccc5c(c4)OCO5)CN3)nc(C)c2c1	/	2	100*	3	/

High-throughput results: PubChem BioAssay, several laboratories
